Key:
[1] = system: MM1.S; experiment: Antiproliferative activity against human MM1.S cells assessed as inhibition of cell proliferation measured up to 72 hrs by CellTiter96 Aqueous one reagent based assay; type: functional
[2] = target: T1, Protein deacetylase HDAC6 (Homo sapiens, UniProt Q9UBN7); experiment: Inhibition of full length human N-terminal GST-tagged HDAC6 using fluorogenic acetylated peptide as substrate incubated for 30 mins by fluorescence plate reader assay
T1 sequence (Q9UBN7 whole entry): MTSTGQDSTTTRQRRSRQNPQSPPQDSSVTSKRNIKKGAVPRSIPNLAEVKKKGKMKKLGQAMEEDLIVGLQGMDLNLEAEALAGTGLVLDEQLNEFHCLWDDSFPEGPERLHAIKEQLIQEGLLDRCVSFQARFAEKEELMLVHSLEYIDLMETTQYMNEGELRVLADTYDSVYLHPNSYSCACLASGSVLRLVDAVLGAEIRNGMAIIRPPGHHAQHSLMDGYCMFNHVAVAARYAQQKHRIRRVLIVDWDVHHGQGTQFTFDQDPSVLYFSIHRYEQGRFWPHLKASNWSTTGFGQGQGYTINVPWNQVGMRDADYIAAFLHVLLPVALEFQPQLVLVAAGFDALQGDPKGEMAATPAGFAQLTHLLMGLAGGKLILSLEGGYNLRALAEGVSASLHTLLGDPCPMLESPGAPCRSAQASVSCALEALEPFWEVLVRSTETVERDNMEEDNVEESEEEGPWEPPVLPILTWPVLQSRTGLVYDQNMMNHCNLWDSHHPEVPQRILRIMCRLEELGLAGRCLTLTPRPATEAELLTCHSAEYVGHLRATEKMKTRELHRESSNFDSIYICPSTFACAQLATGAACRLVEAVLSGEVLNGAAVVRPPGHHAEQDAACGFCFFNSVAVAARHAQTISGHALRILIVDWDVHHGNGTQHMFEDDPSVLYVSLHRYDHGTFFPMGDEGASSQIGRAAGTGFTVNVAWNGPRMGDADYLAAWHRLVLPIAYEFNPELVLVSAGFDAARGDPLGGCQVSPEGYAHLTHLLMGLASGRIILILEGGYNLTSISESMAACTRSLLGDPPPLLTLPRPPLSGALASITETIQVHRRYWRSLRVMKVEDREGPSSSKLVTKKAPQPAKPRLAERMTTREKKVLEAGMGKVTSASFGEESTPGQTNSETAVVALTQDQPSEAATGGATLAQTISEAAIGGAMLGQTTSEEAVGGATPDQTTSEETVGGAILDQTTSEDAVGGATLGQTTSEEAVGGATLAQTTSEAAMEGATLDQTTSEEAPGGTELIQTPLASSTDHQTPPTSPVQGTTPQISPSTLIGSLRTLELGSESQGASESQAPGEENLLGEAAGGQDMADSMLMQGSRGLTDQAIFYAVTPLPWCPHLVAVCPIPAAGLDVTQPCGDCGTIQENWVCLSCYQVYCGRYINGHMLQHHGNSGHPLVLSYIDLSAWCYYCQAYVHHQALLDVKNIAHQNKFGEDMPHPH

[3] = Permeability of the compound in PBS/EtOH buffer (70:30) incubated for 18 hrs by UV plate reader based PAMPA assay; type: ADME; details: read-out: permeability
[4] = target: Histone deacetylase 1 (Homo sapiens, UniProt Q13547); experiment: Inhibition of full length human C-terminal His-tagged/C-terminal Flag-tagged HDAC1 using fluorogenic acetylated peptide as substrate incubated for 30 mins by fluorescence plate reader assay
[5] = target: DNA (cytosine-5)-methyltransferase 1 (Homo sapiens, UniProt P26358); experiment: Inhibition of human DNMT1 enzyme using polydeoxy-inosine polydeoxy-cytosine DNA as substrate incubated for 15 mins in presence of SAM by TR-FRET assay
[6] = target: T2, Histone-lysine N-methyltransferase EHMT2 (Homo sapiens, UniProt Q96KQ7); experiment: Inhibition of human G9a enzyme using histone monomethyl-H3K9 peptide as substrate incubated for 1 hr in presence of SAM by TR-FRET assay
T2 sequence (Q96KQ7 whole entry): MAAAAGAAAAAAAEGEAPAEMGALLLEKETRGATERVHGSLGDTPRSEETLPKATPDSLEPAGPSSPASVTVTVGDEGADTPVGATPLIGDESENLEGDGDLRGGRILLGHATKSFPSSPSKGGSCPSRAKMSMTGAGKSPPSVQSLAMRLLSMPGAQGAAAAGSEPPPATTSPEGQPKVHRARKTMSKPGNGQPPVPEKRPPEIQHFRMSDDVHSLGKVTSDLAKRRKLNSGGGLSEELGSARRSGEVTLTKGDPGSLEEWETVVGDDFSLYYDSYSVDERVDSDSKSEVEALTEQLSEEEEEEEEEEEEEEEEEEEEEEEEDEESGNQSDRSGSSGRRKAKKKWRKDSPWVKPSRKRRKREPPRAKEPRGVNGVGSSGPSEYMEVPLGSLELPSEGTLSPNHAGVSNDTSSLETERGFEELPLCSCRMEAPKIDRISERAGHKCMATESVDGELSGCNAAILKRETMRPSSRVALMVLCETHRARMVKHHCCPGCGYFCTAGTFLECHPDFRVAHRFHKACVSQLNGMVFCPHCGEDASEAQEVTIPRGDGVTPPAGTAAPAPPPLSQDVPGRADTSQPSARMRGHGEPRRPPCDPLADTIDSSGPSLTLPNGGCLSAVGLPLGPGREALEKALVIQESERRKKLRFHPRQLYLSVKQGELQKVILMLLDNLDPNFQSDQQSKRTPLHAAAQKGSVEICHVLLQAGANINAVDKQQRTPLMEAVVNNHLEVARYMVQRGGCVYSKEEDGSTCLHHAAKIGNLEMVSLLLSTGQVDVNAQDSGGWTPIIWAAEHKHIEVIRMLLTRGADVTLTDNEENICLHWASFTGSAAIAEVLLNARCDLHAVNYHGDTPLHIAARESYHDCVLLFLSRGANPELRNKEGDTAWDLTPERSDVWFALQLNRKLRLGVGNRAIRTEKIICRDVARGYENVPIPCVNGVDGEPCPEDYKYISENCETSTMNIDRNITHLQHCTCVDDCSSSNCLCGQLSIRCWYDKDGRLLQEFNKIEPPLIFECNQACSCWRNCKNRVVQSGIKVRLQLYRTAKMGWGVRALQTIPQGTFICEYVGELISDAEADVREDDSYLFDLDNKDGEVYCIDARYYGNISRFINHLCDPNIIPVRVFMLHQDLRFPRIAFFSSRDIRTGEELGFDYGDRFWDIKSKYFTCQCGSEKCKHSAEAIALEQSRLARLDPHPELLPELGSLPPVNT

[7] = system: THLE-2; experiment: Cytotoxicity against human THLE-2 cells assessed as decrease in cell viability measured after 72 hrs by Vialight-plus cell proliferation assay; type: cell-based; details: thle-2, 72 h
Outline: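 Human THLE-2 cells exposed to compound for 72 h. Cytotoxicity reported as LC50 and pLC50, averaged from at least two independent experiments on different days.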

[8] = time hrs <=72, read-out: pGI50 (converted)

Histone deacetylase 1, sequence (Q13547 whole entry): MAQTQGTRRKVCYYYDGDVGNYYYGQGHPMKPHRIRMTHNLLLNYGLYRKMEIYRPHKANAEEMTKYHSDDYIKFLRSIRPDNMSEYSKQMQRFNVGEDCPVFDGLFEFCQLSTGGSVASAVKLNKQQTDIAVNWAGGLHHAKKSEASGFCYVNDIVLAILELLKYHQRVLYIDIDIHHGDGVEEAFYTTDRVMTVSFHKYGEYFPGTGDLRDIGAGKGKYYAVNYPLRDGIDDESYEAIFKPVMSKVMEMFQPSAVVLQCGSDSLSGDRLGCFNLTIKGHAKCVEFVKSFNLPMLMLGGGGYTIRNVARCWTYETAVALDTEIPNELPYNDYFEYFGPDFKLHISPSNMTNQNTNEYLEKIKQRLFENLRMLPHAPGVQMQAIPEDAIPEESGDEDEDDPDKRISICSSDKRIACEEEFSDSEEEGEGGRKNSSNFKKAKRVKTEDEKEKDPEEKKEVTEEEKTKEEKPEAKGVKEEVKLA
DNA (cytosine-5)-methyltransferase 1, sequence (P26358 whole entry): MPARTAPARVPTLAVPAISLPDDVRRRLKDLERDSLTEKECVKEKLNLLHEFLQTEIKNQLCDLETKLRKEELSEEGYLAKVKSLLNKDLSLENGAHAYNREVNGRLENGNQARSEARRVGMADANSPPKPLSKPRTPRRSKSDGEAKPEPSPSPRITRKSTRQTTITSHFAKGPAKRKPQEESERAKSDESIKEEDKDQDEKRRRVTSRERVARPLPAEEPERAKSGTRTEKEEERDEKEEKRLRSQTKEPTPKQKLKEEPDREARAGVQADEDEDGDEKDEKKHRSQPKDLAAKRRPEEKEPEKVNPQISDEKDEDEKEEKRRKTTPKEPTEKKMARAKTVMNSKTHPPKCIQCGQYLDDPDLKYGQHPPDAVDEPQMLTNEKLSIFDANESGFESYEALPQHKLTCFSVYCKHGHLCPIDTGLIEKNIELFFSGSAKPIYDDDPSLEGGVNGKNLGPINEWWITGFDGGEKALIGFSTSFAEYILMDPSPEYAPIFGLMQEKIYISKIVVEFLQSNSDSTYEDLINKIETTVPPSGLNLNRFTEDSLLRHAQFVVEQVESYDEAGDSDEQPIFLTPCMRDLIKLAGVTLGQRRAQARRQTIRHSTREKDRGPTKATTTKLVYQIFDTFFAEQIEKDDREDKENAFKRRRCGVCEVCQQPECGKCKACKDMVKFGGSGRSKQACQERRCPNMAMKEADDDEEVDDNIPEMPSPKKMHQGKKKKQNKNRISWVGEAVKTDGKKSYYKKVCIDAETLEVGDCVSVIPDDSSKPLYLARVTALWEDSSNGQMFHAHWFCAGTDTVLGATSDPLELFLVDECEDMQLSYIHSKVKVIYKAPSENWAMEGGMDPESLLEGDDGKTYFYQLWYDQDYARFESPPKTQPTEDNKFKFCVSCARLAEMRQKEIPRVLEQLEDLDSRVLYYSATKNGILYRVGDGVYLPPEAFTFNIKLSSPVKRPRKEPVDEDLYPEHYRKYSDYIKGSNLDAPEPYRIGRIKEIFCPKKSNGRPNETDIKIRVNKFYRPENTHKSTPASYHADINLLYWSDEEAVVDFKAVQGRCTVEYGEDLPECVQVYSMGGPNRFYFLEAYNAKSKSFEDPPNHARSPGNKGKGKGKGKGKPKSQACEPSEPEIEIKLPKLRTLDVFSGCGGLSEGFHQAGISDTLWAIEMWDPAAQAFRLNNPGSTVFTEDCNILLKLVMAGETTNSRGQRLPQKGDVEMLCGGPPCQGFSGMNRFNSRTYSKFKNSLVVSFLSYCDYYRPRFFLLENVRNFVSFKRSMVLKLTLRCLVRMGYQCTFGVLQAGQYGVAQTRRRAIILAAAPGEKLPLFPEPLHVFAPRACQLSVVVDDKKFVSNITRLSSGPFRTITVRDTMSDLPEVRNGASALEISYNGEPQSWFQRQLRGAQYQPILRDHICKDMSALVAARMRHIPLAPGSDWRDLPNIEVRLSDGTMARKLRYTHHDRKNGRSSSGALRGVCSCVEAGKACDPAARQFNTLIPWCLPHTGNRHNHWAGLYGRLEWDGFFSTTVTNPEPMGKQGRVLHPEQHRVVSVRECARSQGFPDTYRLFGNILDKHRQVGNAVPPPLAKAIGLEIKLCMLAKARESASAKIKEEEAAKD

| SMILES | GI50 ([1]; time hrs <=72, read-out: GI50) | GI50 [1, 8] | IC50 [2] | Papp at 18 h [3] | IC50 [4] | IC50 [5] | IC50 [6] | LC50 [7] | pLC50 [7] |
| --- | --- | --- | --- | --- | --- | --- | --- | --- | --- |
| COc1cc2c(NCC3CCN(c4ccc(C(=O)NO)cc4)CC3)cc(-c3ccc(C)o3)nc2cc1OCCCN1CCCC1 | 3760 nM | 3720 nM | 67 nM | 0.05 ×10⁻⁶ cm/s | 78 nM | 417 nM | 269 nM | 9700 nM | 5.01 |
| COc1cc2nc(-c3cc(C)oc3C)cc(NCC3CCN(c4ncc(C(=O)NO)cn4)CC3)c2cc1OC | – | – | 126 nM | – | 5 nM | > 10000 nM | > 10000 nM | – | – |
| COc1cc2c(NC3CCN(c4ncc(C(=O)NO)cn4)CC3)cc(C)nc2cc1OCCCN1CCCC1 | > 10000 nM | > 10000 nM | 118 nM | 0.075 ×10⁻⁶ cm/s | 17 nM | 2040 nM | 34 nM | 33250 nM | 4.48 |
| COc1cc2nc(-c3ccc(C)o3)cc(NCC3CCN(Cc4ccc(C(=O)NO)s4)CC3)c2cc1OC | 1940 nM | 1950 nM | 66 nM | 0.401 ×10⁻⁶ cm/s | 303 nM | 323 nM | > 10000 nM | 2227 nM | 5.65 |
| COc1cc2c(NCC3CCN(C4CCC(C(=O)NO)CC4)CC3)cc(-c3ccc(C)o3)nc2cc1OCCCN1CCCC1 (stereo not drawn) | – | – | > 20000 nM | – | > 20000 nM | 566 nM | 38 nM | – | – |
| COc1cc2c(NC3CCN(Cc4ccc(C(=O)NO)cc4)CC3)cc(-c3ccc(C)o3)nc2cc1OCCCN1CCCC1 | 4210 nM | 4170 nM | 39 nM | – | 147 nM | 318 nM | 47 nM | 22050 nM | 4.66 |
| Cc1[nH]c2ccccc2c1CCNCc1ccc(/C=C/C(=O)NO)cc1 [PANOBINOSTAT] | 8.9 nM | 8.91 nM | – | 1.42 ×10⁻⁶ cm/s | – | – | – | 22 nM | 7.66 |
| COc1cc2c(NCC3CCN(c4ncc(C(=O)NO)cn4)CC3)cc(-c3ccc(C)o3)nc2cc1OCC1CCNCC1 | > 10000 nM | > 10000 nM | 351 nM | 0.025 ×10⁻⁶ cm/s | 6 nM | 1140 nM | 2070 nM | 19700 nM | 4.71 |
| O=C(CCCCCCC(=O)Nc1ccccc1)NO [VORINOSTAT] | – | – | – | – | – | > 10000 nM | > 10000 nM | – | – |
| COc1cc2nc(-c3ccc(C)o3)cc(NCC3CCN(C4CC(C(=O)NO)C4)CC3)c2cc1OC (stereo not drawn) | 1980 nM | 2000 nM | 3180 nM | 0.068 ×10⁻⁶ cm/s | 453 nM | 540 nM | > 10000 nM | 10410 nM | 4.98 |
| COc1cc2nc(-c3ccccc3)cc(NCC3CCN(c4ncc(C(=O)NO)cn4)CC3)c2cc1OC | – | – | 230 nM | – | 3 nM | > 10000 nM | > 10000 nM | – | – |
| COc1cc2nc(C)cc(NCC3CCN(c4ncc(C(=O)NO)cn4)CC3)c2cc1OC | – | – | 253 nM | – | 3 nM | > 10000 nM | 7.2 nM | – | – |
| COc1cc2nc(-c3ccc(C)o3)cc(NCC3CCN(c4ccc(C(=O)NO)cn4)CC3)c2cc1OC | – | – | 465 nM | – | 144 nM | 8410 nM | > 10000 nM | – | – |
| COc1cc2nc(-c3ccc(C)o3)cc(NCc3ccc(C(=O)NO)cn3)c2cc1OC | – | – | 204 nM | – | 87 nM | > 10000 nM | > 10000 nM | – | – |
| COc1cc2c(NCc3ccc([C@H]4CC[C@@H](C(=O)NO)CC4)cc3)cc(-c3ccc(C)o3)nc2cc1OCCCN1CCCC1 | – | – | 351 nM | – | 115 nM | 1430 nM | 1920 nM | – | – |
| COc1cc2nc(-c3ccc(C)o3)cc(N[C@H]3CC[C@H](C(=O)NO)CC3)c2cc1OC | – | – | > 20000 nM | – | > 4000 nM | 4180 nM | > 10000 nM | – | – |
| COc1cc2c(NCC3CCC(c4ccc(C(=O)NO)cc4)CC3)cc(-c3ccc(C)o3)nc2cc1OCCCN1CCCC1 (stereo not drawn) | – | – | 122 nM | – | 34 nM | 2760 nM | 3100 nM | – | – |
| COc1cc2c(NCc3ccc([C@H]4CC[C@H](C(=O)NO)CC4)cc3)cc(-c3ccc(C)o3)nc2cc1OCCCN1CCCC1 | – | – | 9620 nM | – | 3320 nM | 2270 nM | 1650 nM | – | – |
| COc1cc2nc(N3CCCCC3)cc(NCC3CCN(c4ncc(C(=O)NO)cn4)CC3)c2cc1OC | – | – | 234 nM | – | 3 nM | > 10000 nM | > 10000 nM | – | – |
| COc1cc2nc(-c3ccc(C)o3)cc(N[C@H]3CC[C@@H](C(=O)NO)CC3)c2cc1OC | – | – | 2890 nM | – | 396 nM | 2660 nM | > 10000 nM | – | – |
| COc1cc2nc(-c3ccc(C)s3)cc(NCC3CCN(c4ncc(C(=O)NO)cn4)CC3)c2cc1OC | – | – | 1260 nM | – | 17 nM | > 10000 nM | > 10000 nM | – | – |
| COc1cc2c(NCC3CCN(Cc4ccc(C(=O)NO)cc4)CC3)cc(-c3ccc(C)o3)nc2cc1OCCCN1CCCC1 | 3570 nM | 3550 nM | 53 nM | – | 524 nM | 167 nM | 46 nM | 3890 nM | 5.41 |
| COc1cc2c(NCC3CCN(c4ncc(C(=O)NO)cn4)CC3)cc(C)nc2cc1OCCCN1CCCC1 | > 10000 nM | > 10000 nM | 350 nM | – | 7 nM | 555 nM | 4 nM | > 100000 nM | < 4 |

— ChEMBL document CHEMBL4834403, “Design and Synthesis of Novel Epigenetic Inhibitors Targeting Histone Deacetylases, DNA Methyltransferase 1, and Lysine Methyltransferase G9a with In Vivo Efficacy in Multiple Myeloma” (J Med Chem, 2021)
